Data from BindingDB's records for doi:10.1021/jm701107h (The Ohio State University, 2008).

Target: T1, Aromatase (Homo sapiens, UniProt P11511)
T1 sequence (P11511 whole entry): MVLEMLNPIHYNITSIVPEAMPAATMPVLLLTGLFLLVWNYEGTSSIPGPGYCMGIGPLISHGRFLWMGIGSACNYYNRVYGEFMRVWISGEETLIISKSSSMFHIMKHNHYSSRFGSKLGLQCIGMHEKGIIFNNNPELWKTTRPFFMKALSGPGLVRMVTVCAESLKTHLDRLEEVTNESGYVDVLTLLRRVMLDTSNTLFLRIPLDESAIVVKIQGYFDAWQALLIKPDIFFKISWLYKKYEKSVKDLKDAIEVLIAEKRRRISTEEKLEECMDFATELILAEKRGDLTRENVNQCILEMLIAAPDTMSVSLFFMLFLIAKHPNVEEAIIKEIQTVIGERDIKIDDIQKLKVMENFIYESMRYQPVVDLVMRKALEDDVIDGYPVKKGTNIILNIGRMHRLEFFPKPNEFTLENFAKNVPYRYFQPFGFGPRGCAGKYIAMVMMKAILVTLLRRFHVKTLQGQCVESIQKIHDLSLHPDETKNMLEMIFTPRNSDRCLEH
Assay: Inhibition of aromatase in human SKBR3 cells by tritiated water release assay
Summary of the method: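 Subconfluent SK-BR-3 cells were switched to defined DMEM/F12 (human albumin, transferrin, insulin) and treated 24 h at five concentrations in triplicate (0.1% DMSO vehicle). They were then incubated 3 h with 100 nM [1β-3H]-androstenedione. TCA-precipitated medium was chloroform-extracted and charcoal-treated, and 3H2O counted as pmol/h/10^6 cells, normalized by DNA assay. IC50 was taken from sigmoidal dose–response fits.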

| IC50 | Structure (SMILES) |
| --- | --- |
| > 25 µM | COc1cc([N+](=O)[O-])ccc1NS(C)(=O)=O [N-(2-methoxy-4-nitrophenyl)methanesulfonamide] |
| > 25 µM | COc1cc([N+](=O)[O-])ccc1N(C)S(C)(=O)=O [N-methyl-N-(2-methoxy-4-nitrophenyl)methanesulfonamide] |
